Data: ChEMBL document CHEMBL1127450, “Synthesis and antiviral activity evaluation of some aminoadamantane derivatives” (1994)
≈ marks a conversion by molar mass, not a printed value.

Legend:
Type in all cases: functional
[1] = tested on: MDCK; assay: Tested for minimum inhibitory concentration required to cause a microscopically detectable alteration of normal cell morphology by 50% on MDCK cell line; conditions: Canis lupus familiaris
In short: (§1)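 HeLa (human epithelial), MDCK (Madin-Darby canine kidney) or Vero (African green monkey kidney) cells were scored by microscopy. The value is the minimum concentration that causes a detectable alteration of normal cell morphology. Values are averages of at least two separate experiments.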

[2] = tested on: HEF; assay: Tested for minimum inhibitory concentration required to reduce virus-induced cytopathicity by 50% on HEF cell line infected with HSV-1 virus; conditions: Homo sapiens
In short: (§2)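 Human embryonic skin-muscle fibroblasts (HEF) were infected with the stated virus. The value is the concentration that reduces virus-induced cytopathicity by 50%. Values are averages of at least two separate experiments.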

[3] = tested on: HEF; assay: Tested for minimum inhibitory concentration required to reduce […] by 50% on HEF cell line; conditions: Homo sapiens
In short: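 Human embryonic lung fibroblasts (HEF) were used for cell proliferation. The value is the concentration that reduces cell proliferation by 50%. Values are averages of at least two separate experiments.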

[4] = tested on: HEF; assay: Tested for minimum inhibitory concentration required to reduce virus-induced cytopathicity by 50% on HEF cell line infected with HSV-2 virus; conditions: Homo sapiens; in short: as §2
[5] = tested on: HeLa; assay: Tested for minimum inhibitory concentration required to cause a microscopically detectable alteration of normal cell morphology by 50% on HeLa cell line; conditions: Homo sapiens; in short: as §1
[6] = tested on: HEF; assay: Tested for minimum inhibitory concentration required to reduce virus-induced cytopathicity by 50% on HEF cell line infected with vaccinia virus; conditions: Homo sapiens; in short: as §2
[7] = tested on: Vero; assay: Tested for minimum inhibitory concentration required to reduce virus-induced cytopathicity by 50% on vero cell line infected with parainfluenza 3 virus; conditions: Chlorocebus sabaeus
In short: (§3)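 HeLa (human epithelial), MDCK (Madin-Darby canine kidney) or Vero (African green monkey kidney) cells were infected with the stated virus. The value is the concentration that reduces virus-induced cytopathicity by 50%. Values are averages of at least two separate experiments.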

[8] = tested on: MDCK; assay: Tested for minimum inhibitory concentration required to reduce virus-induced cytopathicity by 50% on MDCK cell line infected with influenza B virus; conditions: Canis lupus familiaris; in short: as §3
[9] = tested on: MDCK; assay: Tested for minimum inhibitory concentration required to reduce virus-induced cytopathicity by 50% on MDCK cell line infected with influenza A virus; conditions: Canis lupus familiaris; in short: as §3
[10] = tested on: HeLa; assay: Tested for minimum inhibitory concentration required to reduce virus-induced cytopathicity by 50% on HeLa cell line infected with polio 1 virus; conditions: Homo sapiens; in short: as §3
[11] = tested on: Vero; assay: Tested for minimum inhibitory concentration required to reduce virus-induced cytopathicity by 50% on vero cell line infected with Reo 1 virus; conditions: Chlorocebus sabaeus; in short: as §3
[12] = tested on: HEF; assay: Tested for minimum inhibitory concentration required to reduce virus-induced cytopathicity by 50% on HEF cell line infected with vesicular stomatitis virus; conditions: Homo sapiens; in short: as §2
[13] = tested on: Vero; assay: Tested for minimum inhibitory concentration required to reduce virus-induced cytopathicity by 50% on vero cell line infected with sindbis virus; conditions: Chlorocebus sabaeus; in short: as §3
[14] = tested on: CCRF-CEM; assay: Tested for minimum inhibitory concentration required to reduce virus-induced cell viability by 50% on CEM cell line; conditions: Homo sapiens
[15] = tested on: Vero; assay: Tested for minimum inhibitory concentration required to cause a microscopically detectable alteration of normal cell morphology by 50% on vero cell line; conditions: Chlorocebus sabaeus; in short: as §1
[16] = tested on: HeLa; assay: Tested for minimum inhibitory concentration required to reduce virus-induced cytopathicity by 50% on HeLa cell line infected with RSV virus; conditions: Homo sapiens; in short: as §3
[17] = tested on: Vero; assay: Tested for minimum inhibitory concentration required to reduce virus-induced cytopathicity by 50% on vero cell line infected with semliki forest virus; conditions: Chlorocebus sabaeus; in short: as §3
[18] = tested on: CCRF-CEM; assay: Tested for minimum inhibitory concentration required to reduce virus-induced cytopathicity by 50% on CEM cell line infected with HIV-2 virus; conditions: Homo sapiens
[19] = tested on: HEF; assay: Tested for minimum inhibitory concentration required to cause a microscopically detectable alteration of normal cell morphology by 50% on HEF cell line; conditions: Homo sapiens
In short: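 Human embryonic skin-muscle fibroblasts (HEF) were used. The value is the minimum concentration that causes a microscopically detectable alteration of normal cell morphology. Values are averages of at least two separate experiments.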

[20] = tested on: Vero; assay: Tested for minimum inhibitory concentration required to reduce virus-induced cytopathicity by 50% on vero cell line infected with coxsackie B4 virus; conditions: Chlorocebus sabaeus; in short: as §3
[21] = tested on: CCRF-CEM; assay: Tested for minimum inhibitory concentration required to reduce virus-induced cytopathicity by 50% was evaluated on CEM cell line infected with HIV-1 virus; conditions: Homo sapiens
[22] = tested on: HEF; assay: Tested for minimum inhibitory concentration required to reduce virus-induced cytopathicity by 50% on HEF cell line infected with thymidine kinase-deficient herpes simplex virus type 1 (TK-HSV-1); conditions: Homo sapiens; in short: as §2
[23] = tested on: Vero; assay: Tested for minimum inhibitory concentration required to cause a microscopically detectable alteration of normal cell morphology by 50% on Vero cell line; conditions: Chlorocebus sabaeus; in short: as §1
[24] = tested on: HeLa; assay: tested for minimum inhibitory concentration required to cause a microscopically detectable alteration of normal cell morphology by 50% on HeLa cell line; conditions: Homo sapiens; in short: as §1
[25] = tested on: Vero; assay: Tested for minimum inhibitory concentration required to reduce virus-induced cytopathicity by 50% on vero cell line infected with semliki forest; conditions: Chlorocebus sabaeus; in short: as §3

SMILES	MIC50 [1] [µg/mL]	MIC50 [2] [µg/mL]	MIC50 [3] [µg/mL]	MIC50 [4] [µg/mL]	MIC50 [5] [µg/mL]	MIC50 [6] [µg/mL]	MIC50 [7] [µg/mL]	MIC50 [8] [µg/mL]	MIC50 [9] [µg/mL]	MIC50 [10] [µg/mL]	MIC50 [11] [µg/mL]	MIC50 [12] [µg/mL]	MIC50 [13] [µg/mL]	MIC50 [14] [µg/mL]	MIC50 [16] [µg/mL]	MIC50 [17] [µg/mL]	MIC50 [18] [µg/mL]	MIC50 [19] [µg/mL]	MIC50 [20] [µg/mL]	MIC50 [22] [µg/mL]	further results
C1CNC2(C1)C1CC3CC(C1)CC2C3 (stereo unspecified)	> 200	200 (≈ 1050 µM)	> 50	> 200	> 200	> 200	> 200	> 200	> 30	> 200	> 200	> 200	> 200	100 (≈ 523 µM)	> 200	> 200	> 40	≥ 400	> 200	> 200	MIC50 [15]: ≥ 400 µg/mL; MIC50 [21]: > 40 µg/mL
NC1CC12C1CC3CC(C1)CC2C3 (stereo unspecified)	100 (≈ 564 µM)	> 20	80 (≈ 451 µM)	> 20	40 (≈ 226 µM)	> 20	> 40	> 100	30 (≈ 169 µM)	> 20	> 40	> 20	> 40	32 (≈ 180 µM)	30 (≈ 169 µM)	> 40	> 8	40 (≈ 226 µM)	> 40	> 20	MIC50 [23]: 100 µg/mL (≈ 564 µM); MIC50 [21]: > 8 µg/mL
CN(C)C1CC12C1CC3CC(C1)CC2C3 (stereo unspecified)	100 (≈ 487 µM)	> 200	> 200	> 200	≥ 400	> 200	100 (≈ 487 µM)	> 100	6 (≈ 29.2 µM)	> 400	400 (≈ 1950 µM)	> 200	> 400	> 200	> 200	> 400	> 200	≥ 400	> 400	> 200	MIC50 [15]: > 400 µg/mL; MIC50 [21]: > 200 µg/mL
CNCC1CC12C1CC3CC(C1)CC2C3 (stereo unspecified)	20 (≈ 97.4 µM)	> 20	50 (≈ 243 µM)	> 20	40 (≈ 195 µM)	> 20	> 20	> 20	> 20	> 20	> 20	> 20	> 20	4 (≈ 19.5 µM)	30 (≈ 146 µM)	> 20	> 8	40 (≈ 195 µM)	> 20	> 20	MIC50 [15]: 40 µg/mL (≈ 195 µM); MIC50 [21]: > 8 µg/mL
CN(C)CC1CC12C1CC3CC(C1)CC2C3 (stereo unspecified)	70 (≈ 319 µM)	> 20	95 (≈ 433 µM)	> 20	100 (≈ 456 µM)	> 20	> 70	> 100	> 40	> 70	> 70	> 20	> 70	23 (≈ 105 µM)	40 (≈ 182 µM)	> 70	> 40	40 (≈ 182 µM)	> 70	> 20	MIC50 [15]: 100 µg/mL (≈ 456 µM); MIC50 [21]: > 40 µg/mL
CCN1CCCC12C1CC3CC(C1)CC2C3 (stereo unspecified)	> 200	> 400	> 200	> 400		> 400	> 400	> 200	2.4 (≈ 10.9 µM)	> 400	> 400	≥ 400	> 400	> 200	> 200	> 400	> 200	> 400	> 400	≥ 400	MIC50 [24]: > 400 µg/mL; MIC50 [15]: > 400 µg/mL; MIC50 [21]: > 200 µg/mL
NCC1CC12C1CC3CC(C1)CC2C3 (stereo unspecified)	20 (≈ 105 µM)	> 20	28 (≈ 146 µM)	> 20	20 (≈ 105 µM)	> 20	> 20	> 20	0.8 (≈ 4.18 µM)	> 10	> 20	> 20	> 20	14 (≈ 73.2 µM)	≥ 15		> 8	40 (≈ 209 µM)	> 20	> 20	MIC50 [25]: > 20 µg/mL; MIC50 [15]: 40 µg/mL (≈ 209 µM); MIC50 [21]: > 8 µg/mL
CN1CCCC12C1CC3CC(C1)CC2C3 (stereo unspecified)	> 200	≥ 400	> 50	> 400	> 400	> 400	> 400	> 200	0.56 (≈ 2.73 µM)	> 400	> 400	≥ 400	> 400	> 200	> 200	> 400	> 200	> 400	> 400	≥ 400	MIC50 [15]: > 400 µg/mL; MIC50 [21]: > 200 µg/mL
CNC1CC12C1CC3CC(C1)CC2C3 (stereo unspecified)	100 (≈ 523 µM)	> 70	90 (≈ 470 µM)	> 70	200 (≈ 1050 µM)	> 70	> 70	> 100	1.2 (≈ 6.27 µM)	> 100	> 70	> 40	> 70	75 (≈ 392 µM)	> 150	> 70	> 8	100 (≈ 523 µM)	> 70	> 40	MIC50 [23]: 100 µg/mL (≈ 523 µM); MIC50 [21]: > 8 µg/mL
NC12CC3CC(CC(C3)C1)C2 [AMANTADINE]	> 100				100 (≈ 661 µM)			> 200	100 (≈ 661 µM)						> 100						
NC(=O)c1ncn([C@@H]2O[C@H](CO)[C@@H](O)[C@H]2O)n1 [RIBAVIRIN]	> 200	200 (≈ 819 µM)		> 400	> 200	70 (≈ 287 µM)	70 (≈ 287 µM)	4 (≈ 16.4 µM)	1.2 (≈ 4.91 µM)	70 (≈ 287 µM)	20 (≈ 81.9 µM)	20 (≈ 81.9 µM)	70 (≈ 287 µM)		2.8 (≈ 11.5 µM)	20 (≈ 81.9 µM)		> 400	300 (≈ 1230 µM)	≥ 200	MIC50 [15]: > 400 µg/mL
